What was measured:
[1] = target: T1, Calpain-1 catalytic subunit (Homo sapiens) (UniProt P07384); assay: Compound is evaluated for inhibition kinetic constant (kobs/[I], 1/M.1/s) for calpain 1
T1 sequence (whole entry): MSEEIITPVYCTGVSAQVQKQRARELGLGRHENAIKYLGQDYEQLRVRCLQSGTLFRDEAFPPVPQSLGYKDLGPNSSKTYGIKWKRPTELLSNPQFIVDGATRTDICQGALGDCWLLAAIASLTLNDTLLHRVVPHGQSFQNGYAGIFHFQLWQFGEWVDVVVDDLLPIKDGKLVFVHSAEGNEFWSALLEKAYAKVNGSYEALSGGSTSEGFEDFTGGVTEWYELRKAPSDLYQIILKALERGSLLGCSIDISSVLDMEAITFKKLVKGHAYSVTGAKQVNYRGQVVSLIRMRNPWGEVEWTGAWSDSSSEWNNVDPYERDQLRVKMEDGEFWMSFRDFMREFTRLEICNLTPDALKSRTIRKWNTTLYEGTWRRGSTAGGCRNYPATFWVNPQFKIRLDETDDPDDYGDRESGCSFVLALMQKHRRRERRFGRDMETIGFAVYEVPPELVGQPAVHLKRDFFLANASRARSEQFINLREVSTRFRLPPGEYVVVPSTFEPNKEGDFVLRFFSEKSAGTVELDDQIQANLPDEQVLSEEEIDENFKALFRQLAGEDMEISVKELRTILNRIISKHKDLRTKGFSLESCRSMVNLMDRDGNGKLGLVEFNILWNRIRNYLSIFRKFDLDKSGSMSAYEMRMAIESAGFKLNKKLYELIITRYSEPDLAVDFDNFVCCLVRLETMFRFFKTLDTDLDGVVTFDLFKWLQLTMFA
Outline: (§1)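 Enzyme ~20 nM is added last to substrate plus inhibitor at 25 °C. Fluorescence ex 380/em 450 nm for 5 min or until ≤1% activity. Progress curves fit first-order to kobs; reported as kobs/[I]; duplicate runs.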

[2] = target: T2, Cathepsin S (Homo sapiens, UniProt P25774); assay: Compound is evaluated for inhibition kinetic constant (kobs/[I], 1/M.1/s) for cathepsin S
Outline: (§2)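 Fluorescence ex 380/em 450 nm, 5 min or to ≤1% activity. kobs from first-order fits, ≥6 inhibitor levels near Ki, fit to saturation equation; Ki corrected by 1+[S]/Km; duplicates.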
Target sequence in this assay (P25774 115-331 limits assumed): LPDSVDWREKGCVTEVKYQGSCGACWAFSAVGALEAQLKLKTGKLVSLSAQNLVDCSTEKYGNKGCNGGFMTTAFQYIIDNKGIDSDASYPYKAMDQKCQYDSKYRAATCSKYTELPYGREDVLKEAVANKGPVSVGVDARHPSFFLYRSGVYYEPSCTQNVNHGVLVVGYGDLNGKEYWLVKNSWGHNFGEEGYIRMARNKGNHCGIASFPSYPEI

[3] = target: T3, Cathepsin K (Homo sapiens) (UniProt P43235); assay: Compound is evaluated for inhibition kinetic constant (kobs/[I], 1/M.1/s) for cathepsin O2
T3 sequence (whole entry): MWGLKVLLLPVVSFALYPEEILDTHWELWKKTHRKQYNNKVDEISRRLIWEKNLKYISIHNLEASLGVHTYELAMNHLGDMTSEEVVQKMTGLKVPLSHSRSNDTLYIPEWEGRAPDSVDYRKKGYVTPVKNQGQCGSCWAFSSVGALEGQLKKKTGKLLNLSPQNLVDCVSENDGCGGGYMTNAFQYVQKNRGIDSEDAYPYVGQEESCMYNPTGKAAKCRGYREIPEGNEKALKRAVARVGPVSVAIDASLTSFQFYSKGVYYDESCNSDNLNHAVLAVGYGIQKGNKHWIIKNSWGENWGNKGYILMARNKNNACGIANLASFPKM
Outline: (§3)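 Read at ex 380/em 450 nm for 5 min. Progress curves fit first-order for kobs at ≥6 inhibitor concentrations; kinact and Ki app from saturation fit, Ki corrected for substrate; ratio also from double-reciprocal slope; duplicates.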

[4] = target: T4, Procathepsin L (Homo sapiens, UniProt P07711); assay: Compound is evaluated for inhibition kinetic constant (kobs/[I], 1/M.1/s) for cathepsin L
Outline: (§4)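 Fluorescence increase (ex 380, em 450 nm) followed 5 min or to ≤1% activity. kobs by first-order fit at ≥6 inhibitor levels near Ki, fit to saturation equation; Ki = Ki app/(1+[S]/Km); duplicates.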
Target sequence in this assay (P07711 114-333 limits assumed): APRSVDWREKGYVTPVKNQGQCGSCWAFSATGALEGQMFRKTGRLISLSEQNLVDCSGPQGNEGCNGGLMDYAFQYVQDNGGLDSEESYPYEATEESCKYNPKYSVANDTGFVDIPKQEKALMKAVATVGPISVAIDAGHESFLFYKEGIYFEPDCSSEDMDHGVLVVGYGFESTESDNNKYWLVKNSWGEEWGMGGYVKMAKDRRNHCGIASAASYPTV

[5] = target: T5, Cathepsin B (Homo sapiens, UniProt P07858); assay: Compound is evaluated for inhibition kinetic constant (kobs/[I], 1/M.s) for cathepsin B
Outline: (§5)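 Cathepsin B, ~5-10 nM, added to 50 mM phosphate pH 6.0, 2.5 mM EDTA, 2.5 mM DTT, 50 μM Z-Arg-Arg-AMC (Km 190 μM), DMF <1%, 25 °C. Fluorescence ex 380/em 450 nm over 5 min. kobs by first-order fit at ≥6 inhibitor concentrations; kirr and Ki app from saturation fit, Ki = Ki app/(1+[S]/Km); kirr/Ki also from 1/kobs vs 1/[I]; duplicates.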

[6] = target: Cruzipain (Trypanosoma cruzi) (UniProt P25779); assay: Compound is evaluated for inhibition kinetic constant (kobs/[I], 1/M.1/s) for Cruzaine
Chain of Cruzipain (Trypanosoma cruzi) (P25779 123-467 limits assumed): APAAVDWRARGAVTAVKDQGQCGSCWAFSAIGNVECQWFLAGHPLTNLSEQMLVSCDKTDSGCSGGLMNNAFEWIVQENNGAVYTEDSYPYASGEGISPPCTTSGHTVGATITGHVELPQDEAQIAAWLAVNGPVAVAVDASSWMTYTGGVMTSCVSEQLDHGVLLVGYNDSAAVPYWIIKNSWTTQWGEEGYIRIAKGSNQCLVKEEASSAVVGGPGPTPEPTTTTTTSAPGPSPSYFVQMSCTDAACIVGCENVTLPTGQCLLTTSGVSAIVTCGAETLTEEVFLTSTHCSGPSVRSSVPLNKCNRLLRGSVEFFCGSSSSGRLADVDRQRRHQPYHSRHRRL
Outline: (§6)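 Enzyme (~1-5 nM) starts the reaction with substrate and inhibitor present. Fluorescence ex 380/em 450 nm for 5 min. kobs from first-order fits at ≥6 inhibitor concentrations; Ki app corrected by 1+[S]/Km; second-order constant from 1/kobs vs 1/[I] slope; duplicates.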

[7] = target: T6, Calpain-2 catalytic subunit (Homo sapiens) (UniProt P17655); assay: Compound is evaluated for inhibition kinetic constant (kobs/[I], 1/M.1/s) for Calpain 2; outline: as §1
T6 sequence (whole entry): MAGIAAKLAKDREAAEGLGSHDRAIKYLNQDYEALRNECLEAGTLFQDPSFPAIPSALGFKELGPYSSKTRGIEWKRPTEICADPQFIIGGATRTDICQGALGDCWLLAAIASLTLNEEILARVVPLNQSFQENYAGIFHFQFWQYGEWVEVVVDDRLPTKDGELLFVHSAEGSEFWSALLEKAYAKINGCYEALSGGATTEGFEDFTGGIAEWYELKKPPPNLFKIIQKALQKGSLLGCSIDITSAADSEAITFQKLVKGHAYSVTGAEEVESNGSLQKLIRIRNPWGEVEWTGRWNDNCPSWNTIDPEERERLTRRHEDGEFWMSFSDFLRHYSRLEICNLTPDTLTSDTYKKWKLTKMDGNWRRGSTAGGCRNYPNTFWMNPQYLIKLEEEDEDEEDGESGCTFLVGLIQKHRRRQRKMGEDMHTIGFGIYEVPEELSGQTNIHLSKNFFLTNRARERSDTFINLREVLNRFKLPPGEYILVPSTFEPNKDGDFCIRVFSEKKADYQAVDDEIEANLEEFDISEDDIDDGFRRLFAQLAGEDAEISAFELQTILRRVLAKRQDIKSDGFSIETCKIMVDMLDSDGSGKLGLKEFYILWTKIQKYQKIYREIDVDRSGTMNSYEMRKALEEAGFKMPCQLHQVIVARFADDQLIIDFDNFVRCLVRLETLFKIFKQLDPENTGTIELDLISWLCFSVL

[8] = target: T5, Cathepsin B; assay: Compound is evaluated for inhibition kinetic constant Kirr for the cathepsin B; outline: as §5
[9] = target: T5, Cathepsin B; assay: Ratio of inhibition kinetic constants kirr and Ki against Cathepsin B; outline: as §5
[10] = target: T5, Cathepsin B; assay: Compound is evaluated for inhibition kinetic constant Ki for the cathepsin B; outline: as §5
[11] = target: T5, Cathepsin B; assay: Compound is evaluated for inhibitory potency against cathepsin B; outline: as §5
[12] = target: T2, Cathepsin S; assay: Compound is evaluated for inhibitory potency against cathepsin S; outline: as §2
Target sequence in this assay (P25774 whole entry): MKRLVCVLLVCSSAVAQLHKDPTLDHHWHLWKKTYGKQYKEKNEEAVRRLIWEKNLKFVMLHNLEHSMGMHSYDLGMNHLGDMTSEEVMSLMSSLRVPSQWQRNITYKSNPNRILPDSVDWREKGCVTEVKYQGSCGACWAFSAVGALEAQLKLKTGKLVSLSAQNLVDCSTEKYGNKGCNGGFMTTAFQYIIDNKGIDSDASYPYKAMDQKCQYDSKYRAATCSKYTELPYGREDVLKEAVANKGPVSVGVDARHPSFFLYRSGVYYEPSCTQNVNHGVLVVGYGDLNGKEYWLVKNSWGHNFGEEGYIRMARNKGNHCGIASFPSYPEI

[13] = target: T2, Cathepsin S; assay: Compound is evaluated for inhibition kinetic constant Kinact for the cathepsin S; outline: as §2
Target sequence in this assay (P25774 115-331 limits assumed): as the sequence (P25774 115-331 limits assumed) above

[14] = target: T2, Cathepsin S; assay: Ratio of inhibition kinetic constants kinact and Ki against Cathepsin S; outline: as §2
Target sequence in this assay (P25774 115-331 limits assumed): as above

[15] = target: Cruzipain (Trypanosoma cruzi) (UniProt P25779); assay: Ratio of inhibition kinetic constants kinact and Ki against Cruzaine; outline: as §6
[16] = target: T4, Procathepsin L; assay: Compound is evaluated for inhibition kinetic constant Kinact for the cathepsin L; outline: as §4
Target sequence in this assay (P07711 114-333 limits assumed): as the sequence (P07711 114-333 limits assumed) above

[17] = target: T4, Procathepsin L; assay: Compound is evaluated for inhibitory potency against cathepsin L; outline: as §4
Target sequence in this assay (P07711 whole entry): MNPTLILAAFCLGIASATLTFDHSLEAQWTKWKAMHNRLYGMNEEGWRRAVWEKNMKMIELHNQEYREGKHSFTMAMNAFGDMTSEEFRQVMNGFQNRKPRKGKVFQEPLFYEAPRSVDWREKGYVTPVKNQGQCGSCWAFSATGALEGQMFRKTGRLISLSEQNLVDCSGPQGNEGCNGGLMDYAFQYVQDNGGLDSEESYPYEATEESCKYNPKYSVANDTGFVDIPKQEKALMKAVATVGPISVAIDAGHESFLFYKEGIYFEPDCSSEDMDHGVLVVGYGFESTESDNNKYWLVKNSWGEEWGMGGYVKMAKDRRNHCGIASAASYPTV

[18] = target: T3, Cathepsin K (Homo sapiens); assay: Compound is evaluated for inhibition kinetic constant Kinact for the cathepsin O2; outline: as §3
[19] = target: T7, Cathepsin K (Homo sapiens, UniProt P43235); assay: Compound is evaluated for inhibitory potency against cathepsin O2; outline: as §3
T7 sequence (P43235 whole entry): T3 sequence (whole entry)

[20] = target: T3, Cathepsin K (Homo sapiens); assay: Ratio of inhibition kinetic constants kinact and Ki against Cathepsin O2; outline: as §3
[21] = target: Cruzipain (Trypanosoma cruzi) (UniProt P25779); assay: Compound is evaluated for inhibition kinetic constant Kinact for the Cruzaine; outline: as §6
[22] = target: Cruzipain (Trypanosoma cruzi, UniProt P25779); assay: Compound is evaluated for inhibitory potency against Cruzaine; outline: as §6
Chain of Cruzipain (P25779 whole entry): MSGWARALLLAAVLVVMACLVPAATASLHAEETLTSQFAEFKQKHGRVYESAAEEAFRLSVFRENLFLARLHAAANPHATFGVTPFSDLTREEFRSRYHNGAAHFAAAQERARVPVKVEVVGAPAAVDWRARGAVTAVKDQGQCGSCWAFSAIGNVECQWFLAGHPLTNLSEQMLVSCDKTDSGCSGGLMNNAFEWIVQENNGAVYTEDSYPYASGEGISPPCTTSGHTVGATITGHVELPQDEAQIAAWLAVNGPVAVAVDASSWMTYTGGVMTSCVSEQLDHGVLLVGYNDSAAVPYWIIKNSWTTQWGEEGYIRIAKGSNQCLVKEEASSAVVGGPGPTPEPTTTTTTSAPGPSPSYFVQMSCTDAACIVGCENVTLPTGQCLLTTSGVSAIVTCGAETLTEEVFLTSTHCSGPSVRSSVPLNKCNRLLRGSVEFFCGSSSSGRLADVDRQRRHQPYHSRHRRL

[23] = target: T4, Procathepsin L; assay: Ratio of inhibition kinetic constants kinact and Ki against Cathepsin L; outline: as §4
Target sequence in this assay (P07711 114-333 limits assumed): as the sequence (P07711 114-333 limits assumed) above

SMILES | k obs / 1 [1] [M⁻¹ s⁻¹] | k obs / 1 [2] [M⁻¹ s⁻¹] | k obs / 1 [3] [M⁻¹ s⁻¹] | k obs / 1 [4] [M⁻¹ s⁻¹] | k obs / 1 [5] [M⁻¹ s⁻¹] | k obs / 1 [6] [M⁻¹ s⁻¹] | kirr [8] [s⁻¹] | other results
CC(C)C[C@H](NC(=O)NN1CCOCC1)C(=O)N[C@@H](CC(C)C)C(=O)N[C@@H](Cc1ccc(O)cc1)C(=O)/C=C/S(=O)(=O)c1ccccc1 | 10800 | 25100 | 815 | 28700 | – | – | – | –
O=C(NC(=O)[C@H](Cc1ccc2ccccc2c1)NC(=O)[C@H](CCc1ccccc1)N/C=C/S(=O)(=O)CCc1ccccc1)NN1CCOCC1 | – | 2.9e+07 | – | 2.24e+06 | 33000 | 450000 | – | –
O=C(NC(=O)[C@H](Cc1ccccc1)NC(=O)[C@H](CCc1ccccc1)N/C=C/S(=O)(=O)CCc1ccccc1)NN1CCOCC1 | – | 4.7e+06 | 28500 | 340000 | 29000 | 180000 | – | –
CCCC[C@H](NC(=O)[C@H](CC(C)C)NC(=O)[C@H](CC(C)C)NC(C)=O)C(=O)/C=C/S(=O)(=O)c1ccccc1 | 6900 | – | – | 930000 | 0 | 133000 | – | k obs / 1 [7]: 7600 M⁻¹ s⁻¹
CC(C)C[C@H](NC(=O)OCc1ccccc1)C(=O)N[C@@H](CC(C)C)C(=O)N[C@@H](Cc1ccc(O)cc1)C(=O)/C=C/S(=O)(=O)c1ccccc1 | 6400 | 280000 | 900 | – | 730 | 45000 | – | –
O=C(NC(=O)[C@H](Cc1ccccc1)NC(=O)[C@H](CCc1ccccc1)N/C=C/S(=O)(=O)c1ccccc1)NN1CCOCC1 | – | – | – | – | – | – | 0.17 | Ki [11]: 11000 nM; Ki [12]: 11 nM; K inact [13]: 0.085 s⁻¹; Ratio [14]: 7.7e+06; Ratio [15]: 203000; Ratio [9]: 16400; K inact [16]: 0.24 s⁻¹; Ki [17]: 1000 nM; K inact [18]: 0.31 s⁻¹; Ki [19]: 30500 nM; Ratio [20]: 10200; K inact [21]: 0.072 s⁻¹; Ki [22]: 360 nM; Ratio [23]: 224000
NCCCC[C@H](N/C=C/S(=O)(=O)c1ccccc1)C(=O)N[C@@H](Cc1ccccc1)C(=O)NC(=O)NN1CCOCC1 | – | 1.07e+07 | 83300 | 220000 | 11300 | 149000 | – | –
O=C(NC(=O)[C@H](Cc1ccc2ccccc2c1)NC(=O)[C@H](CCc1ccccc1)N/C=C/S(=O)(=O)c1ccc2ccccc2c1)NN1CCOCC1 | – | – | – | – | – | – | 0.061 | Ki [11]: 150 nM; Ki [12]: 1.8 nM; K inact [13]: 0.1 s⁻¹; Ratio [15]: 1.04e+06; K inact [16]: 0.14 s⁻¹; Ki [17]: 18 nM; K inact [21]: 0.046 s⁻¹; Ki [22]: 48 nM

Continued, in another order:

k obs / 1 [1] [M⁻¹ s⁻¹] | k obs / 1 [2] [M⁻¹ s⁻¹] | k obs / 1 [3] [M⁻¹ s⁻¹] | k obs / 1 [4] [M⁻¹ s⁻¹] | k obs / 1 [5] [M⁻¹ s⁻¹] | k obs / 1 [6] [M⁻¹ s⁻¹] | kirr [8] [s⁻¹] | SMILES | other results
– | – | – | – | – | – | 0.36 | O=C(NC(=O)[C@H](Cc1cc(I)c(O)c(I)c1)NC(=O)[C@H](CCc1ccccc1)N/C=C/S(=O)(=O)c1ccccc1)NN1CCOCC1 | Ratio [9]: 1.08e+06; Ki [10]: 340 nM
5600 | – | 25000 | 880000 | 0 | 110000 | – | CSCC[C@H](NC(=O)[C@H](CC(C)C)NC(=O)[C@H](CC(C)C)NC(C)=O)C(=O)/C=C/S(=O)(=O)c1ccccc1 | –
8400 | – | 22700 | 1.5e+06 | 0 | 104000 | – | CC(=O)N[C@@H](CC(C)C)C(=O)N[C@@H](CC(C)C)C(=O)N[C@@H](CCS(C)(=O)=O)C(=O)/C=C/S(=O)(=O)c1ccccc1 | k obs / 1 [7]: 24300 M⁻¹ s⁻¹
– | – | – | – | – | – | 0.17 | CC(C)C[C@H](NC(=O)[C@H](CCc1ccccc1)N/C=C/S(=O)(=O)c1ccccc1)C(=O)NC(=O)NN1CCOCC1 | Ki [11]: 39000 nM; Ki [12]: 5.9 nM; K inact [13]: 0.16 s⁻¹; Ratio [14]: 2.63e+07; Ratio [15]: 620000; Ratio [9]: 4250; K inact [16]: 0.28 s⁻¹; Ki [17]: 720 nM; K inact [18]: 0.17 s⁻¹; Ki [19]: 230 nM; Ratio [20]: 773000; K inact [21]: 0.13 s⁻¹; Ki [22]: 220 nM; Ratio [23]: 387000
– | 1.2e+06 | 6540 | 8700 | 5100 | 22000 | – | CS(=O)(=O)/C=C/N[C@@H](CCc1ccccc1)C(=O)N[C@@H](Cc1ccccc1)C(=O)NC(=O)NN1CCOCC1 | –

Reference: ChEMBL document CHEMBL1128689, “Vinyl sulfones as mechanism-based cysteine protease inhibitors” (J Med Chem, 1995)
